The text below walks through data of ChEMBL document CHEMBL4513216, “Probing the Open Global Health Chemical Diversity Library for Multistage-Active Starting Points for Next-Generation Antimalarials” (ACS Infect Dis, 2020).

The nature of this data set: Toxicity liver stage against HepG2, at 10uM. Format: cell-based. Details: test concentration 10 uM, cell line HepG2-A16-CD81EGFP. To be noted: human, HepG2-A16-CD81EGFP cells; read-out: INHIBITION
The method, boiled down: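 Uninfected HepG2-A16-CD81EGFP cells, 3 × 10^3 per well, 1536-well, plated on prespotted compound at 10 μM final, parasite-free screening media added to match infected plates; puromycin 10 μM positive, DMSO 0.5% negative; run in parallel with 48 h PbLuc assay at 37 °C, 5% CO2; viability by CellTiter-Glo luminescence, normalized to controls.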
`Cn1cnn(CC(=O)NCc2ccccc2F)c1=O`: the cytotoxicity at 10 µM came out at 2.4%.
For `CC(C)n1nccc1C(=O)N1CCC(c2nnsc2S(C)(=O)=O)CC1`, the cytotoxicity at 10 µM is -0.88%.
The figure for `COCCCN1Cc2cccc(NC(=O)c3cc(F)ccc3F)c2C1` is -1.74%; for `Cc1nn(C)c2c(=O)n(Cc3ccc(F)cc3)nnc12` it is 3.41%.
To `Cc1ccc(C2c3c(n[nH]c3C)N=C3COC(=O)C32)cc1C` (stereo unspecified) belongs 74.9%; to `O=C1CN(C(=O)CNC(CC(F)(F)F)c2ccc(F)cc2)CCN1` (stereo unspecified), 10.4%; to `COC1COC2(CCN(CC3CC3)CC2)C1` (stereo unspecified), -103%.
To `Cn1ccc(C(=O)Nc2nnc(-c3ccccn3)[nH]2)cc1=O` belongs 6.69%; to `CCc1nc(C)ncc1C(=O)N1CCCC(n2nc(C)nc2C)C1` (stereo unspecified), -8.47%.
`Cc1nc(C(=O)N2CCCCC2)nn1-c1ccccc1Cl`: the cytotoxicity at 10 µM was -6.46%.
Take `CCCN(CC(=O)N1CCNCC1)C(=O)c1cccc(Cl)c1`: the cytotoxicity at 10 µM was 10.7%.
The figure for `Cc1nn(C)cc1CN1CCN(CC2(c3ccccc3)CC2)CC1` is 1.25%.
To `CC(C)c1n[nH]c(C(=O)Nc2ccnn2C(C)C)c1Br` belongs 13.8%.
To `CCCN1CCN(CC(O)c2ccc(OC(F)(F)F)cc2)CC1` (stereo unspecified) belongs -20.5%; to `O=c1c2cnc(N3CCCCC3)nc2ccn1Cc1ccco1`, -9.69%; to `CS(=O)(=O)N1CCC(Oc2ccc(C(=O)N3CCSCC3)cc2Cl)CC1`, 16.2%.
As for `COCc1ncn2c1CN(C(=O)c1ccco1)CC2`, the cytotoxicity at 10 µM was found to be 9.32%.
The figure for `Cc1nc(C2CCCN2CC(=O)N(Cc2ccsc2)C2CC2)no1` (stereo unspecified) is -12.1%; for `COc1cccc(C(C(=O)O)N2CCCN(C3CCCC3)CC2)c1OC` (stereo unspecified) it is -11.3%; for `COc1ccc(CN2CCC3(CC2)CCN(c2ncccn2)CC3)cc1` it is -1.08%.
To `Cc1noc(C)c1CNC(C(=O)N1CCOCC1)C(C)C` (stereo unspecified) belongs 4.55%; to `COc1ccccc1C(C)(C)NC(=O)NCCC(=O)NC1CCCC1`, 8.42%.
To `CN(CC(F)(F)F)C(=O)COc1nc(Cc2ccc(F)cc2)no1` belongs 9.36%.
`Cc1ccc(C(=O)N2C[C@@H]3CCCO[C@@H]3[C@H](N(C)Cc3ccco3)C2)o1`: the cytotoxicity at 10 µM amounted to 5.51%.
In the case of `COc1ccc(Cl)cc1NC(=O)CNc1ccn(CC(N)=O)n1`, the cytotoxicity at 10 µM was found to be 13.6%.
The figure for `NCc1cnn(-c2ccccc2C(=O)NCc2ccncc2)c1` is -1.78%.
To `CC(C)C(c1cccnc1)N(C)C(=O)Cc1ccc(O)cc1` (stereo unspecified) belongs -1.03%.
The figure for `CN1CCO[C@@H]2CN(C(=O)NCc3cccc(F)c3)CC[C@@H]2C1` is -111%.
On to `CN1C(=O)[C@@H]2CC[C@H]1CN(C(=O)c1sccc1S(N)(=O)=O)C2`, for which the cytotoxicity at 10 µM was 5.6%.
To `O=C(NCC1(N2CCOCC2)CCSC1)Nc1cn[nH]c1` (stereo unspecified) belongs 9.37%.
Take `Cc1cc(CNc2cccc(Cl)c2C)no1`: the cytotoxicity at 10 µM was -2.4%.
With `O=S(=O)(c1ccc(Cl)cc1)N1CCC(OCc2ccccn2)C1` (stereo unspecified), the cytotoxicity at 10 µM stood at 1.48%.
The figure for `CCC1=N[C@@]2(CC[C@@H]3CN(C(=O)Nc4ccc(F)cc4)C[C@@H]32)C(=O)N1` is -24%; for `CCC(C)(CC(=O)O)NC(=O)Cc1ccccc1Br` (stereo unspecified) it is 1.29%.
Take `Cc1cnc(-c2nc(NC3CCCC3)ncc2-c2onc(C)c2C)cn1`: the cytotoxicity at 10 µM was -32.5%.
The figure for `COc1ccc(N2CCC(NC(=O)c3ccc(C#N)cc3)CC2)cc1` is -14.7%; for `Cc1nn(C)cc1CN1CCCn2nc(CNC(=O)C3CCC3)cc2C1` it is 2.84%.
The figure for `Cc1cn2nc(N3CCCC3C(=O)N3CCSCC3)sc2n1` (stereo unspecified) is 10.9%.
To `COCC1CC2(CCN(C(=O)c3ccc(F)cc3C)CC2)CO1` (stereo unspecified) belongs -108%; to `O=C(C1CCS(=O)(=O)CC1)N1C[C@@H]2CC[C@H]1CN(Cc1ccccc1)C2`, -2.22%.
For the compound `CCN1CCOC(CNCc2c(Cl)nc3ccccn23)C1` (stereo unspecified), the cytotoxicity at 10 µM is 0.174%.
To `COCCO[C@H]1CCN(C(=O)c2ccc[nH]2)[C@H]1Cc1ccncc1` belongs -5.46%; to `CCOc1nnc(CN(C)CC2CCCN2c2cccnn2)s1` (stereo unspecified), -10.7%.
To `COc1cc(C)c2c(c1C)C[C@@H](C(C)C(=O)O)CC2` (stereo partly specified) belongs 4.98%; to `Cc1ccc2c(n1)N(CCN(C)C)CCN(C(=O)N1CCOCC1)C2`, -73.1%.
The figure for `CC(C)(CO)Nc1cc(-c2cn[nH]c2)ncn1` is -1.44%; for `Cc1nn(C)cc1C(=O)N1CCCC(c2nccn2CC2CCC2)C1` (stereo unspecified) it is 2.52%.
`CC(C)N(CCNC(=O)c1n[nH]c2ccccc12)C(C)C`: the cytotoxicity at 10 µM is -42.8%.
To `CC(C)NC(=O)NCCn1nc(C(F)(F)F)n(C)c1=O` belongs -0.173%; to `CN(Cc1ccccc1)c1ccc(C(F)(F)F)cn1`, 10.2%.
Regarding `CN1C(=O)C2(CCN(Cc3nccn3C)CC2)c2ccccc21`, the cytotoxicity at 10 µM came out at 1.49%.
The figure for `COc1cc(C(C)NCc2scnc2C)ccc1SC(F)F` (stereo unspecified) is 36.8%.
The figure for `CN(c1c(F)cccc1F)S(=O)(=O)c1cc2c(c(C(=O)O)c1)OCCO2` is -7.57%; for `O=C([C@@H]1CCO[C@@H]2CCN(CC3CCOCC3)C[C@H]21)N1CCCC1` it is -114%; for `O=C(CC1CCc2ccccc21)NCCSc1ccccn1` (stereo unspecified) it is -0.214%.
The figure for `O=C(NCc1ccccc1CN1CCOCC1)c1ccc(Br)cc1F` is 12.3%.
Consider `CCCc1nnc(N2CCC(N3CCN(CCO)CC3)CC2)o1`, for which the cytotoxicity at 10 µM is -4.95%.
To `COc1ccc(C(C)NCc2ccc(OC)c(OC)c2OC)cc1F` (stereo unspecified) belongs 55.9%.
The figure for `O=C(NCc1ccccc1)N1CCc2ncnc(NC3CC3)c2CC1` is -100%.
The figure for `Cc1cccc(CN2CC[C@@H]3[C@@H]2CCN3Cc2cccs2)n1` is -117%; for `O=C(NCc1ccncc1)N1CCSCC1c1ccc(Cl)cc1` (stereo unspecified) it is 1.6%; for `CC(Cn1ccnc1)NCc1cc(Br)c2c(c1)OCO2` (stereo unspecified) it is 12.9%.
For `CN(C(=O)Cc1ccc(NC(=O)NC2CC2)cc1)c1ccccc1`, the cytotoxicity at 10 µM amounted to 6.35%.
The figure for `Cc1cc(C(=O)N(C)Cc2cnn(C)c2C)n(C)n1` is 8.19%; for `Cc1sc(CN)nc1-c1ccc(Cl)cc1` it is -3.07%; for `CC(=O)N1N=C(c2ccccc2)OC1C(=O)NCCN(C(C)C)C(C)C` (stereo unspecified) it is 0.238%.
To `COc1ccc(C2CC(=O)NCc3nc4ccccn4c32)cn1` (stereo unspecified) belongs -3.95%; to `COc1cc(C)ccc1OCCC(=O)N1CCC(C(N)=O)C1` (stereo unspecified), 6.31%; to `CCn1cnnc1CNC(=O)N1CCC(Cc2cccnc2)CC1`, 4.38%.
The figure for `Cc1nc(=O)c(CC(=O)N2C[C@H]3CC[C@@H](C2)N(CC2CCC2)C3)c(C)[nH]1` is 9.6%; for `CC(=O)c1cc(C(=O)N2Cc3ccccc3OC3(CCOCC3)C2)cs1` it is -20%.
On to `Cc1nccc(-c2cccc(NCC(=O)N3CCNC(=O)C3)c2)n1`, for which the cytotoxicity at 10 µM was -0.797%.
To `CC1N(C)C(=O)COC12CCN(C(=O)Cc1ccsc1)CC2` (stereo unspecified) belongs 2.81%.
To `NC(=O)c1cnc(NC2CCC(c3ccccc3)CC2)c(Cl)c1` (stereo unspecified) belongs 27.2%.
To `O=C(c1cccnc1N1CCOCC1)N1CCCC(n2cccn2)C1` (stereo unspecified) belongs 0.985%; to `COc1ccccc1CN1CC[C@H]2C[C@@H](C(=O)N3CCCC3)O[C@H]2C1`, 7.28%.
For the compound `O=C(C(CNCc1ccncc1)c1ccccc1)N1CCOCC1` (stereo unspecified), the cytotoxicity at 10 µM is -19%.
The figure for `COc1ccc(C(=O)NCCN(C)C)c(I)c1` is -1.93%; for `CCOc1cccc2c1OCC(C(=O)NS(=O)(=O)c1ccc(C)s1)=C2` it is -9.02%; for `N#Cc1cccc(N2CCC3(CCC(=O)N(CC(N)=O)C3)CC2)n1` it is 3.14%.
To `OCCNc1nc(NCCc2ccccc2)nc2nccnc12` belongs 5.91%; to `Cc1noc(C)c1CN1C[C@@H]2CCCO[C@@H]2[C@H](Nc2ccccn2)C1`, 5.44%.
The figure for `O=C(CCS(=O)(=O)C1CCCC1)NCCc1cccc(O)c1` is -3.09%; for `COCCn1c2c(ccc1=O)CC(NC(=O)c1cscn1)CC2` (stereo unspecified) it is -97%; for `CNc1ncc(CN(C)C(=O)c2c[nH]nc2-c2cccc(F)c2)cn1` it is -4.69%.
Consider `CN1CC2(COCCN(c3ncccn3)C2)OCC1=O` (stereo unspecified), for which the cytotoxicity at 10 µM is -112%.
To `COc1ccc(S(=O)(=O)N[C@H]2CN(C(C)=O)C[C@@H]2C2CC2)cc1C` belongs 4.57%.
The figure for `Cc1nnc(NCC2(c3ccccc3)CCC2)c(C#N)c1C` is 19.9%.
To `Cc1nnc2n1CCN(C(=O)C1CCC(n3cccc3)CC1)C2` (stereo unspecified) belongs -1.05%; to `O=C(C1CCOC1)N1CCc2ncnc(C3CC3)c2CC1` (stereo unspecified), -2.62%; to `CN(C)CCCNC(=O)c1ccc(Cl)cc1Cl`, -21%.
As to `CCN1CCCC(c2c(-c3ccccc3)ncn2CC(N)=O)C1` (stereo unspecified), the cytotoxicity at 10 µM is -15.4%.
Take `CC1CN(c2ncnc3c2cnn3C)CCN1c1nccs1` (stereo unspecified): the cytotoxicity at 10 µM amounted to 7.04%.
In the case of `Cc1ccc(-c2cc(N)c(=O)n(CC(=O)NCC3CC3)n2)s1`, the cytotoxicity at 10 µM amounted to 10.3%.
Consider `Cc1nn(C)cc1C(=O)N1CCCN(C2Cc3ccccc3C2)CC1`, for which the cytotoxicity at 10 µM was -3.16%.
`CC(C)(C)n1nc(C2CC2)cc1C(=O)NCC1(C(N)=O)CCOCC1`: the cytotoxicity at 10 µM is -11.1%.
